The values that follow come from ChEMBL document CHEMBL1125937, “Nucleosides and nucleotides. 100. 2'-C-cyano-2'-deoxy-1-beta-D-arabinofuranosyl-cytosine (CNDAC): design of a potential mechanism-based DNA-strand-breaking antineoplastic nucleoside” (J Med Chem, 1991).

What all share (format): functional, cell-based
Experiment [1] deals with PC-3. Description: Inhibitory effect tested in vitro for the growth of Lung adenocarcinoma PC-3 cell line. Conditions: Homo sapiens. In a few lines:
(§1)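 MTT assay: tumor cells seeded at 1 × 10^4 per well, incubated 72 h with or without compound, then MTT added and OD 570 nm read. % inhibition = [1 − OD sample/OD control] × 100. IC50 is the concentration giving 50% inhibition of cell growth.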

Experiment [2] has as its system HOS-TE85. Description: Inhibitory effect tested in vitro for the growth of Osteosarcoma MNNG-HOS cell line. Particulars: Homo sapiens. In a few lines: as §1
In experiment [3] the test system is KHOS-321H. The experiment is described as follows: Inhibitory effect tested in vitro for the growth of Osteosarcoma KHOS-321H cell line. Conditions: Homo sapiens. In a few lines: as §1
Experiment [4] concerns SK-ES1. The experiment is described as follows: Inhibitory effect tested in vitro for the growth of Osteosarcoma SK-ES-1 cell line. Conditions: Homo sapiens. In a few lines: as §1
The subject of experiment [5] is MKN-28. Description: Inhibitory effect tested in vitro for the growth of Stomach adenocarcinoma MKN- 28 cell line. Particulars: Homo sapiens. In a few lines: as §1
Experiment [6] deals with SW480. Description: Inhibitory effect tested in vitro for the growth of colon adenocarcinoma SW-480 cell line. Conditions: Homo sapiens. In a few lines:
as §1

In experiment [7] the test system is OST. The experiment is described as follows: Inhibitory effect tested in vitro for the growth of Osteosarcoma OST cell line. Particulars: Homo sapiens. In a few lines:
as §1

Experiment [8] concerns NUGC-4. Description: Inhibitory effect tested in vitro for the growth of Stomach adenocarcinoma NUGC-4 cell line. Conditions: Homo sapiens. In a few lines:
as §1

In experiment [9] the test system is PC-9. Description: Inhibitory effect tested in vitro for the growth of Lung adenocarcinoma PC-9 cell line. Conditions: Homo sapiens. In a few lines:
as §1

Experiment [10] concerns QG-56. Description: Inhibitory effect tested in vitro for the growth of Lung squamous-cell carcinoma QG-56 cell line. Particulars: Homo sapiens. In a few lines:
as §1

Experiment [11] relates to PC-8. Description: Inhibitory effect tested in vitro for the growth of Lung adenocarcinoma PC-8 cell line. Conditions: Homo sapiens. In a few lines: as §1
For experiment [12], the system named is ST-KM-1. Description: Inhibitory effect tested in vitro for the growth of Stomach adenocarcinoma ST-KM cell line. Conditions: Homo sapiens. In a few lines: as §1
Experiment [13] has as its system PC-13. The experiment is described as follows: Inhibitory effect tested in vitro for the growth of Lung adenocarcinoma PC-13 cell line. Particulars: Homo sapiens, in the assay text read “Lung large-cell carcinoma” for “Lung adenocarcinoma”. In a few lines:
as §1

Experiment [14] concerns MKN-1. Description: Inhibitory effect tested in vitro for the growth of Stomach adenocarcinoma MKN-1 cell line. Conditions: Homo sapiens. In a few lines:
as §1

The test system of experiment [15] is MKN-7. The experiment is described as follows: Inhibitory effect tested in vitro for the growth of Stomach adenocarcinoma MKN-7 cell line. Particulars: Homo sapiens. In a few lines:
as §1

As a reminder, the IC50 is the concentration at which inhibition is half-maximal. A high value points to weaker potency.

Structures are written as SMILES. Values after ≈ are worked out from the molar mass of the structure shown.

On to `Nc1ccn([C@@H]2O[C@H](CO)[C@@H](O)[C@H]2O)c(=O)n1` [CYTIDINE], for which the IC50 in experiment [1] is above 100 µg/mL; in experiment [2], 2.6 µg/mL (≈ 10.7 µM); in [3], 0.27 µg/mL (≈ 1.11 µM); in experiment [4] it was 0.09 µg/mL (≈ 0.37 µM); in experiment [5], 4.5 µg/mL (≈ 18.5 µM); in [6] it was above 100 µg/mL. In addition, the IC50 was above 100 µg/mL in experiment [7]; above 100 µg/mL in [8]; 1.6 µg/mL (≈ 6.58 µM) in [9]; above 100 µg/mL in [10]; 0.28 µg/mL (≈ 1.15 µM) in [11]; above 100 µg/mL in [12]. Moreover, the IC50 in experiment [13] was above 100 µg/mL.
Turning to `N#C[C@H]1[C@H](O)[C@@H](CO)O[C@H]1n1ccc(N)nc1=O` [TAS-109], the IC50 in experiment [1] was 5.6 µg/mL (≈ 22.2 µM); in [2], 6.8 µg/mL (≈ 27 µM); in experiment [3], 4.5 µg/mL (≈ 17.8 µM); in experiment [4], 2.2 µg/mL (≈ 8.72 µM); in [5], 1.7 µg/mL (≈ 6.74 µM); in experiment [6], 0.27 µg/mL (≈ 1.07 µM). The concentration for half-maximal inhibition (IC50) in [7] is 6.4 µg/mL (≈ 25.4 µM); in [8] it was 5.2 µg/mL (≈ 20.6 µM); in [9], 4.4 µg/mL (≈ 17.4 µM); in experiment [10], 40 µg/mL (≈ 159 µM); in [14] it was 2.1 µg/mL (≈ 8.33 µM); in [11], 4.6 µg/mL (≈ 18.2 µM). Besides, the IC50 in experiment [15] was 1.4 µg/mL (≈ 5.55 µM); in [12], 2.8 µg/mL (≈ 11.1 µM); in experiment [13], above 100 µg/mL.
